KCNK3 block: human KCNK3 channel inhibition, primary screen; CHO-KCNK3 thallium flux, FluxOR fluorescence; stronger effect = lower value; 0.84% of 340,000 active; B-score at 10 µM;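 active = B-score under library mean minus 4 SD, starting fluorescence ratio at most library mean plus 5 SD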;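 note: more negative B-score means stronger inhibition of thallium flux through KCNK3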
KCNK9 block: human KCNK9 channel inhibition | HEK293 KCNK9, FluxOR thallium flux fluorescence; stronger effect = lower value | B-score at 10 µM | 1.2% of 310,000 active | AID 488922;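 active = ratio B-score over 3 SD below the library mean, with starting fluorescence within 5 SD of its mean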;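 note: negative B-score means less thallium flux so channel inhibition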
KCNQ1 inh: blocks the human KCNQ1 potassium channel. CHO-K1 KCNQ1, FluxOR thallium flux fluorescence; stronger effect = higher value. B-score at 10 µM. 1.3% of 310,000 active;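 active = compounds whose thallium flux B-score, printed positive for inhibition, exceeds three library SD while starting fluorescence stays within three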;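 note: channel opened by potassium depolarization with thallium stimulus after 20 min compound exposure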
Target sequence (P51787 whole entry, looked up): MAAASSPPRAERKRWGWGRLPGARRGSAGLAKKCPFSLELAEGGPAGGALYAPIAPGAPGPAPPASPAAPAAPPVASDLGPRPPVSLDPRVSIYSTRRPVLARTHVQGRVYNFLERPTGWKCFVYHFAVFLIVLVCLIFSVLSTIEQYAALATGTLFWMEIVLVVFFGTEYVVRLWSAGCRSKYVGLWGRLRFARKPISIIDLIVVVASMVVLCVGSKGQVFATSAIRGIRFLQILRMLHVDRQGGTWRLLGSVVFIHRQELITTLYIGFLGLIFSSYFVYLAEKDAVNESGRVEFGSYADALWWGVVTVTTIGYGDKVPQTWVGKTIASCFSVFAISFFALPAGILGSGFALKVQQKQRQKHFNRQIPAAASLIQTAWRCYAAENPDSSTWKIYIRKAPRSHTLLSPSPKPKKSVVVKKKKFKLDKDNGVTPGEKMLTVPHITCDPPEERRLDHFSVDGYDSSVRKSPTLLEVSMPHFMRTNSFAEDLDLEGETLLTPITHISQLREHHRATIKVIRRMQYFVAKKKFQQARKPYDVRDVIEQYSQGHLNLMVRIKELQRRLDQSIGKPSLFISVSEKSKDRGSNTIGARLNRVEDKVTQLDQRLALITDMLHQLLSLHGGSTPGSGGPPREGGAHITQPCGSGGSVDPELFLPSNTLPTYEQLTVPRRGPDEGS
KCNQ1 pot: potentiates or activates the human KCNQ1 potassium channel; P51787; CHO-K1 KCNQ1, thallium flux FluxOR fluorescence; stronger effect = higher value; B-score at 10 µM; 0.35% of 310,000 active; AID 2648;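 active = fluorescence ratio B-score, a plate-corrected score, at least three library SD, with initial intensity B-score within 5 SD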
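Doses: Single concentration per compound, DMSO matched to controls | Test system: KCNQ1-transfected CHO-K1 cells | Timing: 90 min dye loading and 20 min compound exposure, both at room temperature | Measured by: Kinetic FluxOR thallium fluorescence, 10-s 1-Hz baseline, 110-s post-stimulus read | Medium: Assay buffer with matched DMSO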
hERG rescue: shields human hERG channel from block by proarrhythmic agents; Q12809; CHO-hERG, FluxOR thallium flux, dofetilide IC70 present; activation (rescue from dofetilide block), less the hit threshold, % at 10 µM; 0.51% of 310,000 active; AID 1511;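 active = activation above the mean of controls blocked by dofetilide plus 5 SD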;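 note: thallium influx through hERG after potassium depolarization seen as dye fluorescence rise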
KCNQ1 block val: human KCNQ1 channel inhibition, validation assay; KCNQ1 cell line, FluxOR thallium flux fluorescence; inhibition, % at 10 µM; shares compounds with KCNQ1 inh; 93% of 1,600 active;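 active = primary screen active, with duplicate mean exceeding buffer control mean plus 3 SD of buffer wells, cut at about 28% in these data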
CHO Tl flux: KCNQ1 inhibitor counter-screen hit in parental CHO cells. shares compounds with KCNQ1 inh. parental CHO-K1, FluxOR thallium flux fluorescence ratio; stronger effect = lower value; zero means no signal rise above baseline. 21% of 1,600 active. fluorescence ratio (Tl flux) at 10 µM;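 active = mean of duplicate thallium-flux fluorescence ratios in parental host cells more than 5 SD below the buffer control mean, cut at about 0.38 in these data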;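 note: ratio is peak minus minimum fluorescence divided by baseline fluorescence; actives read low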
KCNQ1 ephys val: confirmation of human KCNQ1 potassium channel inhibitors by electrophysiology; AID 624120; calls only at 10 µM; KCNQ1-CHO cells, automated patch clamp current; 20% of 490 active; shares compounds with KCNQ1 inh;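 active = KCNQ1 current drop exceeding 3 SD of negative control wells, seen in both duplicate runs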;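 note: steady state current during a 2 s step from -80 to +40 mV; negative values mean current inhibition and positive values mean potentiation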
KCNQ2 inh: KCNQ1 inhibitor that also blocks rat KCNQ2 channel. 71% of 1,600 active. shares compounds with KCNQ1 inh. KCNQ2 cells, FluxOR thallium flux fluorescence. inhibition, % at 10 µM. AID 651746;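 active = mean percent inhibition of the KCNQ2 thallium signal more than 5 SD above the buffer-only control wells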;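 note: KCNQ2 expressed in CHO cells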
KCNQ1 KCNE1 spec: selectivity of KCNQ1 inhibitors: inhibition of human KCNQ1/KCNE1 channel. shares compounds with KCNQ1 inh. KCNQ1/KCNE1 cells, FluxOR thallium flux fluorescence. inhibition, % at 10 µM. 77% of 1,600 active. AID 652147;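 active = mean percent inhibition of duplicate wells above the buffer-only control mean plus 3 SD of those controls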
Hits are given with their value; . = inactive; / = no result given; + = active, no number. Rows were chosen to be rich in hits. Some 3.1% of all compounds tested hit in one or more screens of this group.

SMILES	KCNK3 block	KCNK9 block	KCNQ1 inh	KCNQ1 pot	hERG rescue	KCNQ1 block val	CHO Tl flux	KCNQ2 inh	KCNQ1 KCNE1 spec	others
CC(NC(=S)NC1CCCCC1)c1ccc(C(C)(C)C)cc1 (configuration not stated)	.	.	8	.	.	104	.	.	77%	KCNQ1 ephys val=.
O=C(Nc1cccc(Cl)c1)N1CCSc2cc(Cl)ccc21	.	.	9	.	.	119	.	111%	68%
Nc1nnc(SCc2ccc([N+](=O)[O-])cc2)s1	.	.	.	.	.	/	/	/	/
O=C(CN(Cc1ccco1)C(=O)c1ccc([N+](=O)[O-])cc1)Nc1ccccc1C(F)(F)F	.	/	/	/	/	/	/	/	/
CCOC(=O)C1=C(N)Oc2ccc3ccccc3c2C1c1cccc(O)c1 (configuration not stated)	.	.	6	.	.	116	.	122%	123%	KCNQ1 ephys val=.
Cc1cccc(-c2noc(CN(C)S(=O)(=O)c3cc(Cl)ccc3Cl)n2)c1	.	-8	8	.	.	+	0.35	.	.
COc1cc(/C=C2\SC(=S)N(NS(=O)(=O)c3ccc(C)cc3)C2=O)ccc1O	.	.	.	.	.	/	/	/	/
O=C(/C=C/c1ccc(OCCCF)cc1)NCc1cccc(Cl)c1	.	.	.	.	.	/	/	/	/
CCc1ccccc1NC(=O)C1C(c2ccccc2)C1(Cl)Cl (configuration not stated)	.	.	.	.	.	/	/	/	/
Cc1cccc(OCCSCc2nc3ccccc3[nH]2)c1	.	.	.	.	.	/	/	/	/
Cc1ccccc1C(=O)Nc1ccc2c(C#N)c3nc4ccccc4nc3n2c1	.	.	8	.	.	32	.	64%	.
O=C(Nc1nc(-c2ccccc2)cs1)c1cccs1	.	.	.	.	.	/	/	/	/
CCOc1ccccc1N1CC(C(=O)NCCOc2ccccc2OC)CC1=O (configuration not stated)	.	.	.	.	.	/	/	/	/
Cc1ccc(NC(=O)c2cccc(C(=O)Nc3ccc(C)c(C)c3)n2)cc1C	.	.	8	.	.	.	.	104%	36%
COc1cc(-c2noc(C)c2C(=O)NCCCN2CCOCC2)cc(OC)c1OC	.	/	/	/	/	/	/	/	/
Cn1nc(-c2ccccc2)c(-c2nc(-c3cccc(C(F)(F)F)c3)no2)c1Cl	.	.	.	.	.	/	/	/	/
COCCN1C(=O)C(=O)/C(=C(/O)c2ccc(S(=O)(=O)N3CCOCC3)cc2)C1c1cccc([N+](=O)[O-])c1 (configuration not stated)	.	.	.	.	.	/	/	/	/
O=C(Cn1c(=O)c2cccn2c2cccnc21)N1CCN(c2ccc(Cl)cc2)CC1	.	.	.	.	.	/	/	/	/
CC(=O)N1N=C(c2ccccc2)OC1(C)CC(=O)Nc1ccccc1 (configuration not stated)	.	.	.	.	.	/	/	/	/
OC(c1ccccc1)c1cccnc1 (configuration not stated)	.	.	.	.	.	/	/	/	/
Cc1cc(=O)n(CC(=O)NC2CC2)c2c1c(C)nn2-c1ccccc1	.	.	7	.	.	80	.	.	94%
S=C(NCCc1ccccc1)Nc1cccc2cnccc12	.	.	7	.	.	29	.	.	.
CC1CCCC(NC(=S)Nc2cccc(S(=O)(=O)N(C)C)c2)C1C (configuration not stated)	.	.	8	.	.	35	.	.	.
CCCNC(=O)c1onc(CSc2ccc(F)cc2)c1C(=O)NCCC	.	.	.	.	.	/	/	/	/
Cc1cc(-c2cccs2)c2c(N)c(C(=O)c3ccc4c(c3)OCO4)sc2n1	.	-6.65	7	.	.	193.0	0.197	.	.
SMILES	KCNK3 block	KCNK9 block	KCNQ1 inh	KCNQ1 pot	hERG rescue	KCNQ1 block val	CHO Tl flux	KCNQ2 inh	KCNQ1 KCNE1 spec	others
COc1ccccc1NC(=O)C(C)N(C)CC(=O)Nc1cccc2ccccc12 (configuration not stated)	.	/	/	/	/	/	/	/	/
CC(=O)c1cccc(N2C(=O)CC(N3CCN(S(=O)(=O)c4ccc(Cl)cc4)CC3)C2=O)c1 (configuration not stated)	.	/	/	/	/	/	/	/	/
Cc1cc(C)n(-c2ccc(C(=O)OCC(=O)Nc3ccc(Cl)cc3[N+](=O)[O-])cc2)n1	.	.	.	.	.	/	/	/	/
Cc1ccccc1OCC(=O)Nc1ccccc1N1CCCCC1	.	-8	8	.	.	120	.	95%	170%	KCNQ1 ephys val=.
O=S(=O)(c1ccccc1)N1c2cc(Cl)ccc2Oc2nc3ccccc3nc21	.	.	8	.	.	109	0.36	100%	146%
CN(C1CCCCC1)S(=O)(=O)c1ccc(-c2ccccn2)s1	.	.	.	.	.	/	/	/	/
O=S(=O)(Nc1c(O)ccc2ccccc12)c1ccc(F)cc1	.	.	10	.	.	42	.	.	55%
COc1ccc(-c2csc(N(C)C(=O)c3cccs3)n2)cc1	.	.	.	.	.	/	/	/	/
CN1/C(=C\C=C2/SC(=S)N(CC(=O)O)C2=O)C(C)(C)c2ccccc21	.	.	24	.	.	+	0.044	.	.
O=C(Nc1cccc(Cl)c1)Nc1nccs1	.	.	7	.	.	70	.	.	42%
Cc1ccc(NC(=O)C2CCN(S(=O)(=O)c3ccc4c(c3)NC(=O)C(C)S4)CC2)cc1Cl (configuration not stated)	.	.	17	.	.	126	.	92%	107%	KCNQ1 ephys val=.
O=C(Nc1cccc(Cl)c1)Nc1ccc(Br)cc1F	.	.	9	.	.	52	.	.	.
NS(=O)(=O)c1cccc(NC(=O)Nc2ccc(Cl)cc2)c1	.	.	8	.	.	137	.	101%	108%	KCNQ1 ephys val=.
O=C(NNC(=O)c1cc(-c2ccccc2)nc2ccccc12)c1csc(N2CCOCC2)n1	.	.	.	.	.	/	/	/	/
Cc1cc(C)nc(SCc2ccc(Cl)cc2)n1	.	.	.	.	.	/	/	/	/
CCOC(=O)CSc1nnc(CSc2nc3sc4c(c3c(=O)[nH]2)CCCC4)n1-c1ccccc1	.	.	.	.	.	/	/	/	/
CCSc1nsc(NC(=O)Nc2cccc(F)c2)n1	.	.	8	.	.	52	.	.	.
O=C(Nc1ccc(Cl)cc1)Nc1ccc2c(c1)N1CCN=C1S2	.	.	12	.	.	105.5	.	65.3%	110.5%	KCNQ1 ephys val=.
O=C(Nc1ccccc1N1CCCCC1)c1ccccc1F	.	.	6	.	.	102	0.37	76%	144%
Cc1ccc(SCCN2CCN(C)CC2)cc1	.	.	.	.	.	/	/	/	/

Screens as filed in PubChem.
